Assay results published in ChEMBL document CHEMBL4364292, “Discovery of a Potent and Selective CCR4 Antagonist That Inhibits Treg Trafficking into the Tumor Microenvironment” (J Med Chem, 2019).
pIC50: −log10 of the molar value. Values belong to the compound of their own block, whether it stands above or below them.

How the values were obtained:
[1] = molecular target: T1, C-C chemokine receptor type 4 (Homo sapiens, UniProt P51679); assay: Antagonist activity at human CCR4 expressed in rat chem-5 cells assessed as inhibition of CCL22-induced calcium flux measured at 2.5 secs time interval for 45 secs by fluorescence assay; assay type: functional, cell-based
T1 sequence (P51679 whole entry): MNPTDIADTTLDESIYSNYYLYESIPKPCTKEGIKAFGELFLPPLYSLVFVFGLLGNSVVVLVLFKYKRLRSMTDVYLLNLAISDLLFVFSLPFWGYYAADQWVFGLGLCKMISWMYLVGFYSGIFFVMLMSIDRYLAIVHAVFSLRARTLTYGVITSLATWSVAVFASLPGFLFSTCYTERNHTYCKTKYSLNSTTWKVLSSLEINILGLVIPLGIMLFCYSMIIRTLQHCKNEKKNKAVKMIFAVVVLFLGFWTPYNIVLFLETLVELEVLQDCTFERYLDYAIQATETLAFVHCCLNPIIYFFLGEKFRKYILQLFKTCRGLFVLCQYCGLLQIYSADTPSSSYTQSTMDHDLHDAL
Outline: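 Calcium flux functional readout of CCR4 antagonism, run without serum; IC50 reported.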

[2] = Stability in human hepatocytes assessed as compound remaining incubated for 60 mins under shaking condition by LC-MS/MS analysis; assay type: ADME, cell-based, Hepatocyte; conditions: read-out: Stability
Outline: (§1)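 Human and rat hepatocytes exposed to compound; percent parent remaining reported.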

[3] = Stability in rat hepatocytes assessed as compound remaining incubated for 60 mins under shaking condition by LC-MS/MS analysis; assay type: ADME, cell-based, Hepatocyte; conditions: read-out: Stability; outline: as §1
[4] = Hepatic clearance in rat at 0.5 mg/kg, iv; assay type: ADME, organism-based; conditions: in vivo
[5] = AUCinfinity in rat at 0.5 mg/kg, iv; assay type: ADME, organism-based; set-up: dose 0.5 mg/kg, route intravenous, time infinity; conditions: in vivo
[6] = Oral bioavailability in rat at 2 mg/kg, po; assay type: ADME, organism-based; conditions: in vivo
[7] = AUC(0 to infinity) in rat at 2 mg/kg, po; assay type: ADME, organism-based; set-up: dose 2 mg/kg, route oral, time infinity; conditions: in vivo
[8] = Volume of distribution at steady state in rat at 0.5 mg/kg, iv or 2 mg/kg, po; assay type: ADME, organism-based; conditions: in vivo, read-out: Vdss
[9] = molecular target: Cytochrome P450 2C19 (Homo sapiens, UniProt P33261); assay: Inhibition of CYP2C19 (unknown origin); assay type: ADME
Outline: (§2)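 CYP inhibition tested against 1A2, 2C9, 2C19, 2D6 and 3A4; IC50 in μM.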

[10] = molecular target: Cytochrome P450 2C9 (Homo sapiens, UniProt P11712); assay: Inhibition of CYP2C9 (unknown origin); assay type: ADME; outline: as §2
[11] = Hepatic clearance in rat at 0.5 mg/kg, iv or 2 mg/kg, po; assay type: ADME, organism-based; conditions: in vivo
[12] = molecular target: Cytochrome P450 2D6 (Homo sapiens, UniProt P10635); assay: Inhibition of CYP2D6 (unknown origin); assay type: ADME; outline: as §2
[13] = molecular target: T2, Cytochrome P450 1A2 (Homo sapiens, UniProt P05177); assay: Inhibition of CYP1A2 (unknown origin); assay type: ADME; outline: as §2
T2 sequence (P05177 whole entry): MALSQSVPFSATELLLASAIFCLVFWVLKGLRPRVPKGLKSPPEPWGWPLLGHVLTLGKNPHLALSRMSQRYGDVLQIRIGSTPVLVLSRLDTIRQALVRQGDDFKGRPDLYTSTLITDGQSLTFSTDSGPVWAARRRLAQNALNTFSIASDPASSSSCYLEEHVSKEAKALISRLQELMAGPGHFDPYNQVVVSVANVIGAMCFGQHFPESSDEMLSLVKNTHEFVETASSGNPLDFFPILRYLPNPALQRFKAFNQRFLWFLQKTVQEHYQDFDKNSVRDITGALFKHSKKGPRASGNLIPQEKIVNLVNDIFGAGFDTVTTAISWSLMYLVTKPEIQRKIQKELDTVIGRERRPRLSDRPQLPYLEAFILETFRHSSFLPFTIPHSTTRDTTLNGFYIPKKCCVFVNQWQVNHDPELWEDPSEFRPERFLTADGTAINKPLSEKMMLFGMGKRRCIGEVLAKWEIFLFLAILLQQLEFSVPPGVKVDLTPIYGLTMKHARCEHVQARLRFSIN

[14] = Terminal half-life in rat at 0.5 mg/kg, iv or 2 mg/kg, po; assay type: ADME, organism-based; conditions: in vivo, read-out: beta t1/2 (converted)
[15] = molecular target: Cytochrome P450 3A4 (Homo sapiens, UniProt P08684); assay: Inhibition of CYP3A4 (unknown origin); assay type: ADME; outline: as §2
[16] = Bioavailability in rat; assay type: ADME, organism-based; conditions: in vivo

Chain of Cytochrome P450 3A4 (P08684 whole entry): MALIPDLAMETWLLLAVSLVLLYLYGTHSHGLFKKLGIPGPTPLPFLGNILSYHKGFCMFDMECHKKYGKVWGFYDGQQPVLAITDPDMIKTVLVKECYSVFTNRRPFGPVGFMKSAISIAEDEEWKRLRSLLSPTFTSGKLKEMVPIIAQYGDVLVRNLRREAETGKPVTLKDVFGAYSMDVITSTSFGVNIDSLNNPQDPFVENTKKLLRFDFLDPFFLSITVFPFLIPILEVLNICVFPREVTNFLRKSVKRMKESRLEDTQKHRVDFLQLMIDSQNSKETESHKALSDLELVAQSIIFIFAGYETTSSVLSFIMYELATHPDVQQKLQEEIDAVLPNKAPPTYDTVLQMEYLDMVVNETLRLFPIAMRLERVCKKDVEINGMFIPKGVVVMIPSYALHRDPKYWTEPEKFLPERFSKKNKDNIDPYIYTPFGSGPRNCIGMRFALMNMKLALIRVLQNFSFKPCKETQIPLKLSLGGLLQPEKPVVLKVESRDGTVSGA
Chain of Cytochrome P450 2D6 (P10635 whole entry): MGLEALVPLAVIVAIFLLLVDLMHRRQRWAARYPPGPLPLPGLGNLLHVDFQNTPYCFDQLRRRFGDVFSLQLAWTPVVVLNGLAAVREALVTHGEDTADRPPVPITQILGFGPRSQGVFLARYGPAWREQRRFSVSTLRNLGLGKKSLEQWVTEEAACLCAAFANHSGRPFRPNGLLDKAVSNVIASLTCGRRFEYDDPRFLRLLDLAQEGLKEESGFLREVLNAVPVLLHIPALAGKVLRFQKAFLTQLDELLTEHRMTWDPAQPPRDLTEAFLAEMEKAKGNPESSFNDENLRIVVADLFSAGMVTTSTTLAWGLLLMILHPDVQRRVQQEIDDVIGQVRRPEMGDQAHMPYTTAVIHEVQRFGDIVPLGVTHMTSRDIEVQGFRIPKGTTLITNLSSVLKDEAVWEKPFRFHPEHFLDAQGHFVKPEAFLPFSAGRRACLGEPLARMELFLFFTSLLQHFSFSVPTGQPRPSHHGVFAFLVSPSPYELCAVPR
Chain of Cytochrome P450 2C19 (P33261 whole entry): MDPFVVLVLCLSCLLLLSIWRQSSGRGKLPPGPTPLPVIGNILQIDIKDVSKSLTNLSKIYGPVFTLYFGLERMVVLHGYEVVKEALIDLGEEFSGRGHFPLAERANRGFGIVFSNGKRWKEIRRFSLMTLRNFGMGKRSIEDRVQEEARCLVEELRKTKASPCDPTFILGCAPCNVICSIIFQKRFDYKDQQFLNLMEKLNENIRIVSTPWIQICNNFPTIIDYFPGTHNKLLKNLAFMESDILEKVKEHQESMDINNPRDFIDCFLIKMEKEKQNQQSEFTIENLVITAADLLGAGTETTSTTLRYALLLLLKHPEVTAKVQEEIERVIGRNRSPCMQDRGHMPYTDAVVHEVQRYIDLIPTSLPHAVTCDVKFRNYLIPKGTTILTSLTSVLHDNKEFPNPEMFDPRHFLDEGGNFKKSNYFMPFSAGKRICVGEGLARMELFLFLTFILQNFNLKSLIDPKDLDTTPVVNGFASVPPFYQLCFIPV
Chain of Cytochrome P450 2C9 (P11712 whole entry): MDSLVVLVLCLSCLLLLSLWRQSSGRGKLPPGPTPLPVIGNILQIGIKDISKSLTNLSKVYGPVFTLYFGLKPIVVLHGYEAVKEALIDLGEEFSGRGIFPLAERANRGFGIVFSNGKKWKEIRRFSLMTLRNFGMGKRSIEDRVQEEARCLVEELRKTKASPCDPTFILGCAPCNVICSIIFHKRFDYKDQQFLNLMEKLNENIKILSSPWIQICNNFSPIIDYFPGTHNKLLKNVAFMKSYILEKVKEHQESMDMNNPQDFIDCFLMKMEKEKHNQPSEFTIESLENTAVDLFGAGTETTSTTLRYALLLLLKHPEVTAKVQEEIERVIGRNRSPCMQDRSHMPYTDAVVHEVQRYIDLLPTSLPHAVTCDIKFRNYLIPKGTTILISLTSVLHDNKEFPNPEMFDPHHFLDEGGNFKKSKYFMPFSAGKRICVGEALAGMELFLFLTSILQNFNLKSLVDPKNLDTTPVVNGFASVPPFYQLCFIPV

SMILES: C[C@@H]1CC(c2cnc3c(C#N)nn([C@H](C)c4ccc(Cl)cc4Cl)c3n2)=CC[C@@H]1N1CCC[C@H]1CN
pIC50 [1]: 6.64
remaining at 1 h [2]: 100%
remaining at 1 h [3]: 100%

SMILES: Cc1nn([C@H](C)c2ccc(Cl)cc2Cl)c2nc(N3CC[C@H](N4CCC[C@@H]4C)[C@H](C)C3)cnc12
pIC50 [1]: 6.76

SMILES: CC1CN(c2cnc3cnn(C(C)c4ccc(Cl)cc4Cl)c3n2)CCC1N1CCCCC1 (configuration not stated)
CLH [4]: 121.7 mL/min/kg
pIC50 [1]: 6.62
AUC(0-inf) [5]: 68 ng·h/mL

SMILES: CC(c1ccc(Cl)cc1Cl)n1ncc2ncc(N3CCC(N4CCCCC4)CC3)nc21 (configuration not stated)
pIC50 [1]: 5.59

SMILES: Cc1nn([C@H](C)c2ccc(Cl)cc2Cl)c2nc(N3CC[C@H](N4CCC[C@H]4C(N)=O)[C@H](C)C3)cnc12
pIC50 [1]: 6.77

SMILES: CC1CN(c2cnc3c(C#N)nn(C(C)c4ccc(Cl)cc4Cl)c3n2)CCC1N1CCCCC1 (configuration not stated)
CLH [4]: 101.7 mL/min/kg
pIC50 [1]: 6.60
AUC(0-inf) [5]: 82 ng·h/mL

Now those with a higher pIC50 [1], led by results:

pIC50 [1]: 7.33
SMILES: Cc1nn([C@H](C)c2ccc(Cl)cc2Cl)c2nc(N3CC[C@H](N4CCC[C@H]4C)[C@H](C)C3)cnc12

pIC50 [1]: 7.49
SMILES: Cc1nn([C@H](C)c2ccc(Cl)cc2Cl)c2nc(N3CC[C@H](N4CCC[C@H]4CCS(N)(=O)=O)[C@H](C)C3)cnc12

pIC50 [1]: 7.43
SMILES: Cc1nn([C@H](C)c2ccc(Cl)cc2Cl)c2nc(N3CC[C@H](N4CCC[C@H]4CCC(N)=O)[C@H](C)C3)cnc12

bioavailability [6]: 7%
AUC(0-inf) [7]: 23.2 ng·h/mL
Vd [8]: 13.4 L/kg
pIC50 [9]: < 5.00
pIC50 [10]: < 5.00
CLH [11]: 114.6 mL/min/kg
pIC50 [1]: 7.57
remaining at 1 h [2]: 74%
pIC50 [12]: < 5.00
pIC50 [13]: < 5.00
half-life [14]: 2.1 h
pIC50 [15]: < 5.00
remaining at 1 h [3]: 19%
SMILES: C[C@@H]1CN(c2cnc3c(C#N)nn([C@H](C)c4ccc(Cl)cc4Cl)c3n2)CC[C@@H]1N1CCC[C@H]1CO

CLH [4]: 38.3 mL/min/kg
pIC50 [1]: 6.90
AUC(0-inf) [5]: 217 ng·h/mL
SMILES: Cc1nn(C(C)c2ccc(Cl)cc2Cl)c2nc(N3CCC(N4CCCCC4)C(C)C3)cnc12 (configuration not stated)

pIC50 [1]: 7.27
bioavailability [16]: 7%
SMILES: C[C@@H](Nc1cncc(C2=CCN(C(=O)[C@H]3CCCCN3)CC2)n1)c1ccc(Cl)cc1Cl

pIC50 [1]: 7.44
remaining at 1 h [2]: 99%
remaining at 1 h [3]: 35%
SMILES: Cc1nn([C@H](C)c2ccc(Cl)cc2Cl)c2nc(C3=CC[C@H](N4CCC[C@H]4CO)[C@H](C)C3)cnc12

pIC50 [1]: 7.39
SMILES: Cc1nn([C@H](C)c2ccc(Cl)cc2Cl)c2nc(N3CC[C@H](N4CCC[C@H]4CCC#N)[C@H](C)C3)cnc12
